Test results as given in ChEMBL document CHEMBL3739352, “Anticonvulsant activity, crystal structures, and preliminary safety evaluation of N-trans-cinnamoyl derivatives of selected (un)modified aminoalkanols” (Eur J Med Chem, 2016).
Blank lines part the entries; values can stand above or below the compound they belong to. Activity calls are given as the source filed them. No cut-off for these calls is given here.

Key:
[1] = system: Salmonella typhimurium; experiment: Mutagenicity in Salmonella typhimurium TA98 assessed as number of revertants at 10 ug/plate by Ames test (reference value: 23 +/- 3); type: toxicity, organism-based; settings: salmonella enterica subsp. enterica serovar typhimurium
[2] = system: Mus musculus; experiment: Neurotoxicity in albino Carworth Farms No.1 mouse at 30 mg/kg, ip after 4 hrs by rotarod test; type: toxicity, organism-based; settings: in vivo
Outline: (§1)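 Mice (albino Carworth Farms No.1) were dosed i.p. at 30, 100 or 300 mg/kg in 0.5% methylcellulose. They were tested 0.5 and 4 h later on a 1-inch knurled rod rotating at 6 rpm. Neurotoxicity was scored if a mouse could not stay on the rod for at least 1 min in each of three trials. Results are given as animals toxic/animals tested, with deaths noted.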

[3] = system: Mus musculus; experiment: Anticonvulsant activity in albino Carworth Farms No.1 mouse assessed as protection against 6-Hz electroshock-induced seizures at 100 mg/kg, ip after 4 hrs; type: functional, organism-based
Outline: (§2)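 Carworth Farms No.1 albino mice were dosed i.p. at 100 mg/kg (0.5% methylcellulose solution or suspension). 6-Hz seizures were induced at 32 mA at 0.25, 0.5, 1.0, 2.0 and 4 h after injection. Results are given as animals protected / animals tested.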

[4] = system: Mus musculus; experiment: Neurotoxicity in albino Carworth Farms No.1 mouse at 100 mg/kg, ip after 4 hrs by rotarod test; type: toxicity, organism-based; settings: in vivo; outline: as §1
[5] = system: Mus musculus; experiment: Anticonvulsant activity in albino Carworth Farms No.1 mouse assessed as protection against maximal electroshock-induced seizures at 100 mg/kg, ip after 0.5 hrs; type: functional, organism-based
Outline: (§3)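 Mouse i.p. screen in Carworth Farms No.1 albino mice at 30, 100 or 300 mg/kg in 0.5% methylcellulose. Testing was at 0.5 and 4 h after injection, by maximal electroshock or by subcutaneous pentetrazol challenge. Scoring was number protected / number used.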

[6] = system: Mus musculus; experiment: Anticonvulsant activity in albino Carworth Farms No.1 mouse assessed as protection against 6-Hz electroshock-induced seizures at 100 mg/kg, ip after 0.25 hrs; type: functional, organism-based; outline: as §2
[7] = system: Mus musculus; experiment: Anticonvulsant activity in albino Carworth Farms No.1 mouse assessed as protection against maximal electroshock-induced seizures at 100 mg/kg, ip after 4 hrs; type: functional, organism-based; outline: as §3
[8] = system: Mus musculus; experiment: Neurotoxicity in albino Carworth Farms No.1 mouse at 300 mg/kg, ip after 4 hrs by rotarod test; type: toxicity, organism-based; settings: in vivo; outline: as §1
[9] = Lipophilicity of the compound using 90% methanol in water at 1 mg/ml by RT-TLC analysis; type: physicochemical; settings: buffer
Outline: (§4)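 Reversed-phase TLC with a methanol–water mobile phase at the stated methanol content (v/v). Compounds were spotted from 1 mg/mL methanol solutions after 1 h chamber saturation and located under UV light. Rf was measured and RM = log(1/Rf − 1) calculated.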

[10] = system: Mus musculus; experiment: Anticonvulsant activity in albino Carworth Farms No.1 mouse assessed as protection against 6-Hz electroshock-induced seizures at 100 mg/kg, ip after 1 hr; type: functional, organism-based; outline: as §2
[11] = Lipophilicity of the compound using 65% methanol in water at 1 mg/ml by RT-TLC analysis; type: physicochemical; settings: buffer; outline: as §4
[12] = Lipophilicity of the compound using 75% methanol in water at 1 mg/ml by RT-TLC analysis; type: physicochemical; settings: buffer; outline: as §4
[13] = Lipophilicity of the compound using 85% methanol in water at 1 mg/ml by RT-TLC analysis; type: physicochemical; settings: buffer; outline: as §4
[14] = Lipophilicity of the compound at 1 mg/ml by RT-TLC analysis relative to 0% methanol; type: physicochemical; settings: methanol/water
Outline: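 Reversed-phase TLC used methanol–water mobile phases of 95–65% methanol. Compounds were applied from 1 mg/mL methanol solutions after 1 h chamber saturation, with UV detection. RM = log(1/Rf − 1) was calculated at each methanol level and extrapolated linearly (RM = RM0 + bC) to 0% methanol to give RM0.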

[15] = system: Mus musculus; experiment: Anticonvulsant activity in albino Carworth Farms No.1 mouse assessed as protection against subcutaneous dosed pentetrazol-induced seizures at 100 mg/kg, ip after 4 hrs; type: functional, organism-based; outline: as §3
[16] = system: Mus musculus; experiment: Anticonvulsant activity in albino Carworth Farms No.1 mouse assessed as protection against 6-Hz electroshock-induced seizures at 100 mg/kg, ip after 2 hrs; type: functional, organism-based; outline: as §2
[17] = system: Mus musculus; experiment: Anticonvulsant activity in albino Carworth Farms No.1 mouse assessed as protection against subcutaneous dosed pentetrazol-induced seizures at 100 mg/kg, ip after 0.5 hrs; type: functional, organism-based; outline: as §3
[18] = Lipophilicity of the compound using 95% methanol in water at 1 mg/ml by RT-TLC analysis; type: physicochemical; settings: buffer; outline: as §4
[19] = system: Mus musculus; experiment: Neurotoxicity in albino Carworth Farms No.1 mouse at 100 mg/kg, ip after 0.5 hrs by rotarod test; type: toxicity, organism-based; settings: in vivo; outline: as §1
[20] = system: Mus musculus; experiment: Anticonvulsant activity in albino Carworth Farms No.1 mouse assessed as protection against 6-Hz electroshock-induced seizures at 100 mg/kg, ip after 0.5 hrs; type: functional, organism-based; outline: as §2
[21] = system: Rattus norvegicus; experiment: Anticonvulsant activity in po dosed Sprague-Dawley rat assessed as protection against subcutaneous dosed pentetrazol-induced seizures after 0.5 hrs; type: functional
Outline: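 Sprague-Dawley rats received graded oral doses suspended or dissolved in 0.5% methylcellulose. Challenge was maximal electroshock or subcutaneous pentetrazol at the stated time after dosing.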

[22] = system: Mus musculus; experiment: Anticonvulsant activity in ip dosed albino Carworth Farms No.1 mouse assessed as protection against subcutaneous dosed pentetrazol-induced seizures after 0.25 hrs; type: functional; settings: Carworth Farms No.1, 0.25 h
Outline: (§5)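 Quantitative i.p. evaluation in Carworth Farms No.1 albino mice, with graded doses in 0.5% methylcellulose. MES, scPTZ or 6-Hz (32 mA) seizure tests were run at 0.25 h.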

[23] = in vitro; settings: human, HepG2 cells
[24] = Hepatotoxicity against human HepG2 cells assessed as cell viability at 10 uM after 24 hrs by MTT assay relative to control; type: toxicity, cell-based; settings: read-out: Activity
Outline: (§6)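 HepG2 cells (EMEM, 10% FBS, 37 °C, 5% CO₂) were seeded at 1 × 10⁴ per well and cultured overnight. They were then exposed to increasing compound concentrations for 24 h. MTT reagent was added for 3 h and formazan crystals dissolved before reading. Data are mean ± SD of at least three independent experiments, relative to untreated control.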

[25] = in vitro; settings: human, HepG2 cells; remark: listed apart in the source
[26] = Hepatotoxicity against human HepG2 cells assessed as cell viability at 25 uM after 24 hrs by MTT assay relative to control; type: toxicity, cell-based; settings: read-out: Activity; outline: as §6
[27] = Hepatotoxicity against human HepG2 cells assessed as cell viability at 50 uM after 24 hrs by MTT assay relative to control
[28] = in vitro; settings: human, HepG2 cells; remark: listed apart in the source
[29] = in vitro; settings: human, HepG2 cells; remark: listed apart in the source
[30] = Hepatotoxicity against human HepG2 cells assessed as cell viability at 100 uM after 24 hrs by MTT assay relative to control
[31] = system: Mus musculus; experiment: Anticonvulsant activity in ip dosed albino Carworth Farms No.1 mouse assessed as protection against 6-Hz electroshock-induced seizures after 0.25 hrs; type: functional; settings: Carworth Farms No.1, ip; outline: as §5

SMILES: Nc1ccc([N+](=O)[O-])cc1N
Activity [1]: 647

Rm [9]: -0.27
Rm [11]: 0.5
Rm [12]: 0.1
Rm [13]: -0.02
Rm [14]: 1.758
Rm [18]: -0.39
SMILES: CC(NC(=O)/C=C/c1ccccc1)C(=O)NCN1CCCCC1 (racemic)
Activity [2]: Non-toxic
Activity [3]: inactive
Activity [4]: Non-toxic
Activity [5]: inactive
Activity [6]: inactive
Activity [7]: inactive
Activity [8]: Non-toxic
Activity [10]: inactive
Activity [15]: inactive
Activity [16]: inactive
Activity [17]: inactive
Activity [19]: Non-toxic
Activity [20]: inactive

SMILES: NC(=O)N1c2ccccc2C=Cc2ccccc21 [CARBAMAZEPINE]
ED50 [21]: > 250 mg/kg
ED50 [22]: > 50 mg/kg

SMILES: COc1cccc2c1C(=O)c1c(O)c3c(c(O)c1C2=O)C[C@@](O)(C(=O)CO)C[C@@H]3O[C@H]1C[C@H](N)[C@H](O)[C@H](C)O1 [DOXORUBICIN]
viability at 24 h, 10 µM [23]: 91%
viability at 24 h, 10 µM [24]: 77.4%
viability at 24 h, 100 µM [25]: 48%
viability at 24 h, 25 µM [26]: 65.3%
viability at 24 h, 50 µM [27]: 51.6%
viability at 24 h, 50 µM [28]: 75%
viability at 24 h, 25 µM [29]: 83%
viability at 24 h, 100 µM [30]: 44.9%

SMILES: CCCC(CCC)C(=O)O [VALPROIC ACID]
ED50 [21]: 646 mg/kg
ED50 [22]: 220 mg/kg
ED50 [31]: 126 mg/kg
